# V-ATPase pH: regulators of yeast V-ATPase proton pumping, primary screen, pHLuorin cytosolic pH fluorescence; S. cerevisiae; response, % at 10 µM; actives 0.37% (n = 350,000); in the data active = response mostly above about 7.3%, no sharp cut-off; inactive = mostly below about 5.4%; also: actives read high
# CendR NRP1 mod: modulators of CendR peptide binding to NRP-1, primary screen, biochemical, fluorescence polarization, uHTS; Neuropilin-1 (Homo sapiens), O14786; FAM-RPARPAR peptide binding to NRP-1; inhibition, % at 25 µM; actives 0.85% (n = 360,000);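 active = inhibition or corrected inhibition above about 18%, plus a signal ratio from 0.5 to 1.5, limit read from the data, passing the limit was not always enough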
# Target sequence (O14786 whole entry, looked up): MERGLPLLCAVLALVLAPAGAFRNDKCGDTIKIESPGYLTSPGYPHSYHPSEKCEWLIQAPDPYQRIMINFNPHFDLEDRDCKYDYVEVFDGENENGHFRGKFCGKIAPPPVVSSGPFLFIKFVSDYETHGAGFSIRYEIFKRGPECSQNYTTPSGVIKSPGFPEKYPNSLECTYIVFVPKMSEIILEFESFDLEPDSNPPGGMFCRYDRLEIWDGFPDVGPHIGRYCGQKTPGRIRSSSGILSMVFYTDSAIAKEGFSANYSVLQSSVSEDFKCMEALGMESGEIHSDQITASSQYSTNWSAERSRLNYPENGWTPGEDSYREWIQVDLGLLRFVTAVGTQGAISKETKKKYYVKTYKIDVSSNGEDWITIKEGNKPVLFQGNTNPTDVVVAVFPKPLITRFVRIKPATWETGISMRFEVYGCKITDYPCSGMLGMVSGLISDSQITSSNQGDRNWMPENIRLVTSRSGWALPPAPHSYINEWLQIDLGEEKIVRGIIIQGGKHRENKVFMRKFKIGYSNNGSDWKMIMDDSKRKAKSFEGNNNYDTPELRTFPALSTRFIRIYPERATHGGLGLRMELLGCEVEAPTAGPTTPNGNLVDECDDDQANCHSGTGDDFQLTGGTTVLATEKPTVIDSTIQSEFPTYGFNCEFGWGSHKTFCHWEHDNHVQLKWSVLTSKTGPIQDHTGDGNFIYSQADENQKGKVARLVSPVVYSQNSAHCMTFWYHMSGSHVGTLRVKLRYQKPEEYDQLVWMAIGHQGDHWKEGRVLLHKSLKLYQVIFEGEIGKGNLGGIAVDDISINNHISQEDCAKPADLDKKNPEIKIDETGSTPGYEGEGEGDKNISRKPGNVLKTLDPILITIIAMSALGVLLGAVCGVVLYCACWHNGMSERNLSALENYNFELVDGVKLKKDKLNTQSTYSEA
# ASAP1 GAP inh: inhibitors of human ASAP1 ArfGAP activity, primary screen, biochemical, fluorescence polarization; Arf-GAP with SH3 domain, ANK repeat and PH domain-containing protein 1 (Homo sapiens), …; actives 0.19% (n = 360,000); AID 624377, 2012; ASAP1-stimulated ARF1 GTP hydrolysis, GDP FP detection; inhibition, % at 16.5 µM; in the data active = inhibition above about 25%
# Granule exo inh: LAMP-1 surface exposure blockers, TALL-104 cells – cell-based, flow cytometry, MLPCN library, primary screen; actives 0.66% (n = 360,000); AID 651702, 2012; inhibition, % at 10 µM; TALL-104 LAMP-1 surface exposure; cells stimulated with thapsigargin and PMA;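 active = inhibition above about 55%, limit read from the data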
# ARFGAP1 inhibitor: inhibitors of rat ARFGAP1 GAP activity, primary screen, biochemical, fluorescence polarization, GDP tracer | ADP-ribosylation factor GTPase-activating protein 1 (Rattus norvegicus), Q62848 | Arfgap1-stimulated ARF1 GTP hydrolysis, GDP FP detection | inhibition, % at 16.5 µM | actives 0.26% (n = 360,000) | AID 651572, 2012;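 active = inhibition above a per-plate limit, mean inhibition of low control wells plus 3 SD, cut at about 25% in these data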
#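 material = rat Arfgap1 catalytic domain, aa 1-136 | also added = human ARF1(Δ1-17)-GTP substrate | compound dosing = one concentration, 16.5 µM, DMSO 1.26% | times = GTP hydrolysis reaction 2 h at 25 °C | measured by = FP, GDP Alexa 633 tracer displaced from anti-GDP antibody, 620/688 nm | evaluation = percent inhibition of Arfgap1-stimulated GTP hydrolysis | replication = single well per compound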
# Exocytosis CP01: inhibitors of lytic granule exocytosis, confirmation, TALL-104 cells, flow cytometry, Cherry Pick01 | shares compounds with Granule exo inh | actives 11% (n = 1,500) | LAMP-1 externalization; stimulated with PMA plus thapsigargin | inhibition, % at 10 µM | AID 651954, 2012; in the data active = inhibition above about 60%
# Numbers stand for hits; i = inactive; nt = no result shown. Rows were chosen to be rich in hits. Some 2.2% of all compounds tested hit in one or more screens of this group.
SMILES,V-ATPase pH,CendR NRP1 mod,ASAP1 GAP inh,Granule exo inh,ARFGAP1 inhibitor,Exocytosis CP01
CCOC(=O)[C@]12Cc3cc(Cl)ccc3[C@H]1N(C1CCCCC1)C(=O)c1ccccc12,nt,i,nt,83,nt,i
CCOC(=O)[C@]12Cc3cc(OC)ccc3[C@H]1N(C1CCCCC1)C(=O)c1ccccc12,nt,i,i,67,i,i
CCOC(=O)[C@]12Cc3cc(OC)ccc3[C@H]1N(C)C(=O)c1ccccc12,nt,i,i,i,i,nt
COc1ccc(-c2ccc3c(c2)CN(c2cccc(Cl)c2)Cc2cnnn2-3)cc1,nt,i,i,88,i,i
CCN1CCN(C(=O)COc2ccc(S(=O)(=O)N3CCOCC3)cc2Cl)CC1,i,i,i,i,i,nt
CCCN1CCc2cc(O)cc3c2[C@H]1Cc1ccc(O)c(O)c1-3,i,i,i,65,i,i
CC(C)Nc1ccc(Nc2ccccc2)cc1,i,i,i,100,i,i
CCCCCN1C(=O)c2cc(OC)ccc2[C@@]2(C(=O)OCC)Cc3cc(Cl)ccc3[C@@H]12,nt,i,i,63,i,i
COC(=O)C1=C(c2cccc(C#N)c2)C[C@@H]2CC[C@H]1N2C(=O)NCC1CC1,i,i,i,i,i,nt
CCOC(=O)[C@]12Cc3cc(Cl)ccc3[C@H]1N(Cc1ccccc1)C(=O)c1cc(OC)ccc12,nt,i,i,i,i,nt
Clc1cccc(N2Cc3cc(-c4ccccc4)ccc3-n3nncc3C2)c1,nt,i,i,99,i,i
Fc1ccc(CNCCc2ccc3c(c2)OCO3)cc1,i,i,i,i,i,nt
Cc1ccccc1CC(=O)N(CCN(C)C)CC1CCCN(Cc2ccccc2F)C1 (configuration not stated),i,i,i,62,i,i
C[N+](C)(C)CC(=O)Nc1ccc(Cl)cc1C(=O)c1ccccc1,i,i,i,i,i,nt
COc1cc2c(cc1O)C[C@H]1c3c(cc(O)c(OC)c3-2)CCN1C,i,i,i,i,i,nt
OC1CN2CCC(O)C2C(O)C1O (configuration not stated),nt,nt,i,nt,i,nt
Cc1cccc(CNCCc2c[nH]c3ccccc23)c1,i,i,i,80,i,i
O=C1C2CC=CCC2C(=O)N1SC(Cl)(Cl)Cl (configuration not stated),nt,nt,i,nt,i,nt
